Measurements: ChEMBL document CHEMBL1133704, “Synthesis, biodistribution, and primate imaging of fluorine-18 labeled 2beta-carbo-1'-fluoro-2-propoxy-3beta-(4-chlorophenyl)tr opanes. Ligands for the imaging of dopamine transporters by positron emission tomography” (J Med Chem, 2000)

How the values were obtained:
[1] = tested on: kidney; experiment: Ratio of inhibition of 5-HT to inhibition of dopamine (5-HT/DA) in murine kidney cells transfected with human serotonin transporter.; assay type: cell-based
[2] = Ratio of inhibition of 5-HT to inhibition of dopamine (5-HT/DA); ND means no data.
[3] = biological target: Sodium-dependent serotonin transporter (Homo sapiens, UniProt P31645); experiment: Inhibition constant against [3H]citalopram in murine kidney cells transfected with human serotonin transporter.; assay type: cell-based
Sodium-dependent serotonin transporter (Homo sapiens, UniProt P31645), sequence (P31645 whole entry): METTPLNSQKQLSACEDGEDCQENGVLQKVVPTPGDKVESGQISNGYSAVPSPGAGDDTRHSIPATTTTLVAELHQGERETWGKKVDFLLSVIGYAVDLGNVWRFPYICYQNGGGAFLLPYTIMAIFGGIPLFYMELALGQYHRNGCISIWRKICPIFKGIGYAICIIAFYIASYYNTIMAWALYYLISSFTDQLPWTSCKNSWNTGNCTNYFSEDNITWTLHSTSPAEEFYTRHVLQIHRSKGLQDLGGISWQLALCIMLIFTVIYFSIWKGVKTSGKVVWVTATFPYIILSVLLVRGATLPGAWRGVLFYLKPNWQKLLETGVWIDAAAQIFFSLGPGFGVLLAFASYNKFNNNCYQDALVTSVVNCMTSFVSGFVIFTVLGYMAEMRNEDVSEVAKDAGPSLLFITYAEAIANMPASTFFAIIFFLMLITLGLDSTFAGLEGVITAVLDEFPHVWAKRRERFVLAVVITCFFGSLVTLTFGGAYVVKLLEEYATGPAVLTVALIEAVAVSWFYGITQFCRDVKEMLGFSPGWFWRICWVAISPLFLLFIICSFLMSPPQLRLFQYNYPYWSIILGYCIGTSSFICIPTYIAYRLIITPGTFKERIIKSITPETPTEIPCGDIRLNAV
Procedure, shortened: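 Membranes from a kidney cell line stably expressing human SERT. Buffer: 50 mM Tris, 120 mM NaCl, 5 mM KCl, pH 7.9. Radioligand: [³H]citalopram at 0.5 nM final. Incubated 1 h at 22 °C with competitor at nine concentrations (10^-13 to 10^-6 M, triplicate). Filtration, then scintillation counting. Ki taken from competition curves.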

[4] = biological target: Sodium-dependent dopamine transporter (Homo sapiens, UniProt Q01959); experiment: Inhibition constant against [N-methyl-3H]WIN-35428 in murine kidney cells transfected with human dopamine transporter.; assay type: cell-based
Sodium-dependent dopamine transporter (Homo sapiens, UniProt Q01959), sequence (Q01959 whole entry): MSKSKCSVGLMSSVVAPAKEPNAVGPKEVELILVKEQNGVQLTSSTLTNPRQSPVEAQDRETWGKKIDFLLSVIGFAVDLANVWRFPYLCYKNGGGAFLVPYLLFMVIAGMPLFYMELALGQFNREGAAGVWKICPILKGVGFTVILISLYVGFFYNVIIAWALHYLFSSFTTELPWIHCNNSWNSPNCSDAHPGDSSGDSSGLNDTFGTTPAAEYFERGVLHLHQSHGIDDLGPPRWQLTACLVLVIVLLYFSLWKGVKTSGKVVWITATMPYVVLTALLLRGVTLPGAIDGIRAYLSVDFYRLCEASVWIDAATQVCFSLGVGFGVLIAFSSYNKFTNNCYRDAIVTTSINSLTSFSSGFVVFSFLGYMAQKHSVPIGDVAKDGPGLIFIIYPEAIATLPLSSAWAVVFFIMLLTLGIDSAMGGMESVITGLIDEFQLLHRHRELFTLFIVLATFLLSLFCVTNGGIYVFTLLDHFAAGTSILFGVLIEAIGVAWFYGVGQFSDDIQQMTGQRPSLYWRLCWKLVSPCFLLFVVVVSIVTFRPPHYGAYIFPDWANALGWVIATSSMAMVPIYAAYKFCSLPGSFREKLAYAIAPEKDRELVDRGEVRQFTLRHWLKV
Procedure, shortened: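 Membranes from a kidney cell line stably expressing human DAT. Buffer: 0.03 M phosphate, pH 7.4, with 0.32 M sucrose. Radioligand: [³H]WIN 35,428 at 2.0 nM final. Incubated 2 h at 4 °C with competitor at nine concentrations (10^-13 to 10^-6 M, triplicate). GF/B filtration, then scintillation counting. Ki taken from competition curves.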

[5] = biological target: Sodium-dependent serotonin transporter (Rattus norvegicus, UniProt P31652); experiment: Inhibition constant in rat serotonin transporter.
Sodium-dependent serotonin transporter (Rattus norvegicus, UniProt P31652), sequence (P31652 whole entry): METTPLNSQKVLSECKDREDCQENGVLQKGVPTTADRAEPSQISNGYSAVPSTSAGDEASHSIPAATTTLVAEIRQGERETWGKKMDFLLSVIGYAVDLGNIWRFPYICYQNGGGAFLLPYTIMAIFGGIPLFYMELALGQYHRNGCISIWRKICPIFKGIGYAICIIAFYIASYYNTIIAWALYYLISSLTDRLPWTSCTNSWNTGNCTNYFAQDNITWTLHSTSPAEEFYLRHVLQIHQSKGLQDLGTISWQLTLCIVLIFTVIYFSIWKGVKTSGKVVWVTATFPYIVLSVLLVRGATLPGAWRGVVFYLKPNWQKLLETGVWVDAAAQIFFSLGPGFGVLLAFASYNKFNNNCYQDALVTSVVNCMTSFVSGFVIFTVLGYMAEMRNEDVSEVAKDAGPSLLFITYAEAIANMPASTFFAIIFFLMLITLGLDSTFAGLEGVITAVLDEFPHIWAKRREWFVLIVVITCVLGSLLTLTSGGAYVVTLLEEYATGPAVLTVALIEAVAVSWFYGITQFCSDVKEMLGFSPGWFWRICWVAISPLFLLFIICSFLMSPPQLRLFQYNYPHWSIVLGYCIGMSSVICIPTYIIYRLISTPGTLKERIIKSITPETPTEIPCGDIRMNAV
Procedure, shortened: (§1)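 Run by an outside screening program on membranes from rat striatum or cortex. Radioligand (2-12 nM) was incubated with 7-11 competitor concentrations. Radioligands: [N-methyl-³H]WIN 35,428 for DAT, [³H]citalopram for 5-HT transporter, [³H]desmethylimipramine for NE transporter. Ki values reported.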

[6] = biological target: Sodium-dependent dopamine transporter (Rattus norvegicus, UniProt P23977); experiment: Inhibition constant in rat dopamine transporter.; procedure, shortened: as §1
Sodium-dependent dopamine transporter (Rattus norvegicus, UniProt P23977), sequence (P23977 whole entry): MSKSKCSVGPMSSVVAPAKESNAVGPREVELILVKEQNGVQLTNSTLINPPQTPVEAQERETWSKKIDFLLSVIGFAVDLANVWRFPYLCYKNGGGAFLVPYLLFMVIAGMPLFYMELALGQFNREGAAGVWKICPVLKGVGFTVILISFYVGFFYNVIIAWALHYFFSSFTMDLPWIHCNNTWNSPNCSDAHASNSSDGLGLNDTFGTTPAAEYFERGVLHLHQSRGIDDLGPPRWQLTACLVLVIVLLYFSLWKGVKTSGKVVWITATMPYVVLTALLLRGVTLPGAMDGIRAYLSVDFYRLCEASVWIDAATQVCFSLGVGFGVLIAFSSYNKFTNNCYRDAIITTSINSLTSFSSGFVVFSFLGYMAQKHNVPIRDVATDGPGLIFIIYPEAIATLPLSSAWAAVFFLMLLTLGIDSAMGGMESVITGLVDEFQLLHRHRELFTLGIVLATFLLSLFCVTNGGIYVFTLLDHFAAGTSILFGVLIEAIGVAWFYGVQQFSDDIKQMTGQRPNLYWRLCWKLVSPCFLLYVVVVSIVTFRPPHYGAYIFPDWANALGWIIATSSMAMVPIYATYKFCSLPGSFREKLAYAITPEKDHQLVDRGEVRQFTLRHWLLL

[7] = biological target: Norepinephrine transporter (Rattus norvegicus, UniProt Q9WTR4); experiment: Inhibition constant in rat Norepinephrine transporter; procedure, shortened: as §1
Norepinephrine transporter, sequence (Q9WTR4 whole entry): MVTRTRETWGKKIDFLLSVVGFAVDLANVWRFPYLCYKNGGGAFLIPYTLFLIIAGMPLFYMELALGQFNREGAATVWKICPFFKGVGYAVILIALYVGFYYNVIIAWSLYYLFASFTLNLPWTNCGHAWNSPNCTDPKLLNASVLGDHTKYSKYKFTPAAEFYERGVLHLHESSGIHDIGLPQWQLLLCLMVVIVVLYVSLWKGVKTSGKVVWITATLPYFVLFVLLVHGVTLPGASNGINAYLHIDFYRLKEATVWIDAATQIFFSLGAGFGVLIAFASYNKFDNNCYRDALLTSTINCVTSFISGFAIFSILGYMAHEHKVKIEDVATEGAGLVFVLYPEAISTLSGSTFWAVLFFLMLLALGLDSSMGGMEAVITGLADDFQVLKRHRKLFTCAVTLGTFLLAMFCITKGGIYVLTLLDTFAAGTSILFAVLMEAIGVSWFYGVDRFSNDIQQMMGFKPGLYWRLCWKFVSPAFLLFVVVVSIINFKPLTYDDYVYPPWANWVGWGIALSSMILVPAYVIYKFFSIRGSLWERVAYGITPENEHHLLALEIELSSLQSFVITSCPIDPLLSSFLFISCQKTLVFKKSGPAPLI

[8] = tested on: Rattus norvegicus; experiment: Distribution of Radioactivity (percent injected dose per gram of tissue) in rest rat of brain after 5 min of iv administration; value ranges from 1.19-1.53; assay type: ADME, organism-based; details: in vivo
Procedure, shortened: (§2)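 Male Sprague-Dawley rats (225-300 g) under ketamine received a tail-vein dose of 50 µCi of [18F]-labeled tropane in 0.2 mL 13% EtOH/0.9% NaCl. At 5, 30, 60 or 120 min, cortex, striatum and cerebellum were dissected into tared tubes, weighed and γ-counted. "Rest of brain" was also counted. %dose/g was calculated against the diluted injected dose. Values are mean and range for three or four rats.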

[9] = tested on: Rattus norvegicus; experiment: Distribution of Radioactivity (percent injected dose per gram of tissue) in rest rat of brain after 120 min of iv administration; value ranges from 0.22-0.33; assay type: ADME, organism-based; details: in vivo, 2 h; procedure, shortened: as §2
[10] = tested on: Rattus norvegicus; experiment: Distribution of Radioactivity (percent injected dose per gram of tissue) in Rat brain cortex after 30 min of iv administration; value ranges from 2.47-3.09; assay type: ADME, organism-based; details: in vivo, 0.5 h; procedure, shortened: as §2
[11] = tested on: Rattus norvegicus; experiment: Distribution of Radioactivity (percent injected dose per gram of tissue) in Rat striatum after 120 min of iv administration; value ranges from 1.07-1.22; assay type: ADME, organism-based; details: in vivo, 2 h; procedure, shortened: as §2
[12] = tested on: Rattus norvegicus; experiment: Distribution of Radioactivity (percent injected dose per gram of tissue) in rest rat of brain after 60 min of iv administration; value ranges from 0.36-0.52; assay type: ADME, organism-based; details: in vivo, 1 h; procedure, shortened: as §2
[13] = Ratio of Distribution of Radioactivity (percent injected dose per gram of tissue) in striatum to cerebellum of brain after 120 min of iv administration; value ranges from 4.64-6.14; assay type: ADME, organism-based; details: in vivo, 2 h
[14] = Ratio of Distribution of Radioactivity (percent injected dose per gram of tissue) in striatum to cerebellum of brain after 5 min of iv administration; value ranges from 2.49-3.81; assay type: ADME, organism-based; details: in vivo
[15] = tested on: Rattus norvegicus; experiment: Distribution of Radioactivity (percent injected dose per gram of tissue) in Rat brain cerebellum after 5 min of iv administration; value ranges from 1.26-1.62; assay type: ADME, organism-based; details: in vivo; procedure, shortened: as §2
[16] = Ratio of Distribution of Radioactivity (percent injected dose per gram of tissue) in striatum to cortex of brain after 60 min of iv administration; value ranges from 2.59-4.06; assay type: ADME, organism-based; details: in vivo, 1 h
[17] = tested on: Rattus norvegicus; experiment: Distribution of Radioactivity (percent injected dose per gram of tissue) in Rat brain cerebellum after 30 min of iv administration; value ranges from 0.75-1.23; assay type: ADME, organism-based; details: in vivo, 0.5 h; procedure, shortened: as §2
[18] = tested on: Rattus norvegicus; experiment: Distribution of Radioactivity (percent injected dose per gram of tissue) in Rat brain cortex after 5 min of iv administration; value ranges from 2.47-3.09; assay type: ADME, organism-based; details: in vivo; procedure, shortened: as §2
[19] = tested on: Rattus norvegicus; experiment: Distribution of Radioactivity (percent injected dose per gram of tissue) in Rat brain cerebellum after 60 min of iv administration; value ranges from 0.32-0.48; assay type: ADME, organism-based; details: in vivo, 1 h; procedure, shortened: as §2
[20] = tested on: Rattus norvegicus; experiment: Distribution of Radioactivity (percent injected dose per gram of tissue) in Rat brain cortex after 60 min of iv administration; value ranges from 0.51-1.09; assay type: ADME, organism-based; details: in vivo, 1 h; procedure, shortened: as §2
[21] = tested on: Rattus norvegicus; experiment: Distribution of Radioactivity (percent injected dose per gram of tissue) in Rat striatum after 60 min of iv administration; value ranges from 2.07-2.83; assay type: ADME, organism-based; details: in vivo, 1 h; procedure, shortened: as §2
[22] = tested on: Rattus norvegicus; experiment: Distribution of Radioactivity (percent injected dose per gram of tissue) in rest rat of brain after 30 min of iv administration; value ranges from 0.85-1.21; assay type: ADME, organism-based; details: in vivo, 0.5 h; procedure, shortened: as §2
[23] = Ratio of Distribution of Radioactivity (percent injected dose per gram of tissue) in striatum to cerebellum of brain after 60 min of iv administration; value ranges from 4.43-6.93; assay type: ADME, organism-based; details: in vivo, 1 h
[24] = Ratio of Distribution of Radioactivity (percent injected dose per gram of tissue) in striatum to cortex of brain after 30 min of iv administration; value ranges from 1.67-2.85; assay type: ADME, organism-based; details: in vivo, 0.5 h
[25] = Ratio of Distribution of Radioactivity (percent injected dose per gram of tissue) in striatum to cerebellum of brain after 30 min of iv administration; value ranges from 3.83-4.94; assay type: ADME, organism-based; details: in vivo, 0.5 h
[26] = tested on: Rattus norvegicus; experiment: Distribution of Radioactivity (percent injected dose per gram of tissue) in Rat brain cerebellum after 120 min of iv administration; value ranges from 0.19-0.25; assay type: ADME, organism-based; details: in vivo, 2 h; procedure, shortened: as §2
[27] = Ratio of Distribution of Radioactivity (percent injected dose per gram of tissue) in striatum to cortex of brain after 120 min of iv administration; value ranges from 2.61-3.24; assay type: ADME, organism-based; details: in vivo, 2 h
[28] = tested on: Rattus norvegicus; experiment: Distribution of Radioactivity (percent injected dose per gram of tissue) in Rat brain cortex after 120 min of iv administration; value ranges from 0.22-0.33; assay type: ADME, organism-based; details: in vivo, 2 h; procedure, shortened: as §2
[29] = tested on: Rattus norvegicus; experiment: Distribution of Radioactivity (percent injected dose per gram of tissue) in Rat striatum 5 min of iv administration; value ranges from 3.44-4.80.; assay type: ADME, organism-based; details: in vivo; procedure, shortened: as §2
[30] = tested on: Rattus norvegicus; experiment: Distribution of Radioactivity (percent injected dose per gram of tissue)in Rat striatum after 30 min of iv administration; value ranges from 3.57-6.08; assay type: ADME, organism-based; details: in vivo, 0.5 h; procedure, shortened: as §2
[31] = Ratio of Distribution of Radioactivity (percent injected dose per gram of tissue) in striatum to cortex of brain after 5 min of iv administration; value ranges from 1.32-1.94; assay type: ADME, organism-based; details: in vivo

C[C@@H](CF)OC(=O)C1C(c2ccc(Cl)cc2)CC2CCC1N2C (stereo partly drawn) showed a Ratio [1] of 127, a Ratio [2] of 23 and a Ki [3] of 85 nM. For the same compound, the Ki [4] was 0.67 nM, the Ki [5] was 137 nM and the Ki [6] was 6.06 nM. For the same compound, the Ki [7] was 690 nM.

Work on C[C@H](CF)OC(=O)C1C(c2ccc(Cl)cc2)CC2CCC1N2C (stereo partly drawn) yielded a Ratio [1] of 20, a Biodistribution [8] of 1.36% and a Biodistribution [9] of 0.27%. For the same compound, the Biodistribution [10] was 2.04%, the Biodistribution [11] was 1.2% and the Biodistribution [12] was 0.45%. For the same compound, the “S/Cereb Ratio” value [13] was 5.45, the Ratio [2] was 9 and the “S/Cereb Ratio” value [14] was 2.79. For the same compound, the Biodistribution [15] was 1.42%, the “S/CX Ratio” value [16] was 2.96 and the Ki [3] was 64 nM. It also gave a Biodistribution [17] of 0.99%, a Ki [4] of 3.2 nM and a Ki [5] of 133 nM. The Ki [6] was 14.7 nM, the Biodistribution [18] was 2.76% and the Biodistribution [19] was 0.38%. The Biodistribution [20] was 0.77%, the Biodistribution [21] was 2.28% and the Biodistribution [22] was 1.03%. The “S/Cereb Ratio” value [23] was 6, the “S/CX Ratio” value [24] was 2.21 and the Ki [7] was 498 nM. The “S/Cereb Ratio” value [25] was 4.55, the Biodistribution [26] was 0.22% and the “S/CX Ratio” value [27] was 3. For the same compound, the Biodistribution [28] was 0.4%, the Biodistribution [29] was 3.97% and the Biodistribution [30] was 4.5%. The “S/CX Ratio” value [31] was 1.44.
